Measurements from ChEMBL document CHEMBL1156308 (J Med Chem, 2010).

Columns and labels:
Type in all cases: ADME, organism-based
[1] = Biodistribution in baboon kidney cortex at 85 mg, iv after 60 mins; conditions: papio hamadryas, read-out: Drug uptake
[2] = Biodistribution in baboon kidney cortex at 85 mg, iv after 30 mins; conditions: papio hamadryas, read-out: Drug uptake
[3] = Biodistribution in baboon whole brain at 85 mg, iv after 90 mins; conditions: papio hamadryas, read-out: Drug uptake
Summary of the method: (§1)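 Brain PET ran 90 min after i.v. [11C]-labelled drug in anaesthetised baboons. Whole-brain regions of interest gave time-activity curves in %ID/cc. µg/ml values were estimated from baboon weight (17 kg) and the recommended human daily dose per kg, assuming signal comes from intact drug.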

[4] = Biodistribution in baboon kidney cortex at 85 mg, iv after 90 mins; conditions: papio hamadryas, read-out: Drug uptake
[5] = Biodistribution in baboon plasma at 85 mg, iv after 90 mins; conditions: papio hamadryas, read-out: Drug uptake
Summary of the method: (§2)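 Anaesthetised baboons received [11C]-labelled drug i.v. (radial arm vein) by PET protocol. Arterial blood was drawn from a popliteal catheter every 5 s for 2 min, then at 2–90 min. Plasma activity is given as %ID/cc. µg/ml values were estimated from the human daily dose per kg scaled to a 17 kg baboon, assuming signal comes from intact drug.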

[6] = Biodistribution in baboon kidney medulla at 85 mg, iv after 30 mins; conditions: papio hamadryas, read-out: Drug uptake
Summary of the method: (§3)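 The [11C]-labeled drug was given as an i.v. micro dose via a radial arm vein to anesthetized baboons (ketamine 10 mg/kg i.m.; O2/N2O/isoflurane 1–4%), then torso PET. Organ TACs came from manually drawn ROIs and are reported as %ID/cc. µg/ml was estimated assuming a 5 mg/kg dose, a 17 kg baboon, and that the positron signal is intact drug.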

[7] = Biodistribution in baboon lung at 85 mg, iv after 60 mins; conditions: papio hamadryas, read-out: Drug uptake
[8] = Biodistribution in baboon lung at 85 mg, iv after 90 mins; conditions: papio hamadryas, read-out: Drug uptake
[9] = Biodistribution in baboon whole brain at 85 mg, iv after 60 mins; conditions: papio hamadryas, read-out: Drug uptake; summary of the method: as §1
[10] = Biodistribution in baboon liver at 85 mg, iv after 90 mins; conditions: papio hamadryas, read-out: Drug uptake
[11] = Biodistribution in baboon heart at 85 mg, iv after 30 mins; conditions: papio hamadryas, read-out: Drug uptake
[12] = Biodistribution in baboon kidney cortex at 85 mg, iv after 15 mins; conditions: papio hamadryas, read-out: Drug uptake
[13] = Biodistribution in baboon kidney medulla at 85 mg, iv after 90 mins; conditions: papio hamadryas, read-out: Drug uptake; summary of the method: as §3
[14] = Biodistribution in baboon plasma at 85 mg, iv after 60 mins; conditions: papio hamadryas, read-out: Drug uptake; summary of the method: as §2
[15] = Biodistribution in baboon kidney medulla at 85 mg, iv after 15 mins; conditions: papio hamadryas, read-out: Drug uptake; summary of the method: as §3
[16] = Biodistribution in baboon liver at 85 mg, iv after 30 mins; conditions: papio hamadryas, read-out: Drug uptake
[17] = Biodistribution in baboon lung at 85 mg, iv after 15 mins; conditions: papio hamadryas, read-out: Drug uptake
[18] = Biodistribution in baboon liver at 85 mg, iv after 60 mins; conditions: papio hamadryas, read-out: Drug uptake
[19] = Biodistribution in baboon plasma at 85 mg, iv after 30 mins; conditions: papio hamadryas, read-out: Drug uptake; summary of the method: as §2
[20] = Biodistribution in baboon heart at 85 mg, iv after 90 mins; conditions: papio hamadryas, read-out: Drug uptake
[21] = Biodistribution in baboon heart at 85 mg, iv after 15 mins; conditions: papio hamadryas, read-out: Drug uptake
[22] = Biodistribution in baboon heart at 85 mg, iv after 60 mins; conditions: papio hamadryas, read-out: Drug uptake
[23] = Biodistribution in baboon liver at 85 mg, iv after 15 mins; conditions: papio hamadryas, read-out: Drug uptake
[24] = Biodistribution in baboon kidney medulla at 85 mg, iv after 60 mins; conditions: papio hamadryas, read-out: Drug uptake; summary of the method: as §3
[25] = Biodistribution in baboon plasma at 85 mg, iv after 15 mins; conditions: papio hamadryas, read-out: Drug uptake
Summary of the method: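 Anesthetised baboons (ketamine 10 mg/kg i.m.; oxygen, nitrous oxide and isoflurane 1–4% during scanning) got a micro dose of [11C]-labelled drug i.v. via a radial arm vein; arterial blood was sampled serially over 90 min. Plasma %ID/cc was converted to µg/ml from the listed dose over a 17 kg baboon, assuming the signal is intact drug.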

[26] = Biodistribution in baboon whole brain at 85 mg, iv after 30 mins; conditions: papio hamadryas, read-out: Drug uptake; summary of the method: as §1
[27] = Biodistribution in baboon lung at 85 mg, iv after 30 mins; conditions: papio hamadryas, read-out: Drug uptake
[28] = Biodistribution in mouse whole brain at 10 mg/kg, sc after 60 mins; set-up: dose 10 mg/kg, route subcutaneous; conditions: read-out: Drug uptake
[29] = Biodistribution in mouse whole brain at 10 mg/kg, sc after 30 mins; set-up: dose 10 mg/kg, route subcutaneous; conditions: read-out: Drug uptake

NN[11C](=O)c1ccncc1
concentration at 1 h [1]: 7720 ng/mL
concentration at 0.5 h [2]: 9260 ng/mL
concentration at 1.5 h [3]: 1750 ng/mL
concentration at 1.5 h [4]: 8540 ng/mL
concentration at 1.5 h [5]: 1620 ng/mL
concentration at 0.5 h [6]: 15400 ng/mL
concentration at 1 h [7]: 4420 ng/mL
concentration at 1.5 h [8]: 4190 ng/mL
concentration at 1 h [9]: 2110 ng/mL
concentration at 1.5 h [10]: 6910 ng/mL
concentration at 0.5 h [11]: 6130 ng/mL
concentration at 0.25 h [12]: 15100 ng/mL
concentration at 1.5 h [13]: 14700 ng/mL
concentration at 1 h [14]: 2050 ng/mL
concentration at 0.25 h [15]: 18900 ng/mL
concentration at 0.5 h [16]: 9710 ng/mL
concentration at 0.25 h [17]: 7720 ng/mL
concentration at 1 h [18]: 7640 ng/mL
concentration at 0.5 h [19]: 2960 ng/mL
concentration at 1.5 h [20]: 4150 ng/mL
concentration at 0.25 h [21]: 8720 ng/mL
concentration at 1 h [22]: 3740 ng/mL
concentration at 0.25 h [23]: 12500 ng/mL
concentration at 1 h [24]: 16400 ng/mL
concentration at 0.25 h [25]: 3760 ng/mL
concentration at 0.5 h [26]: 2540 ng/mL
concentration at 0.5 h [27]: 6090 ng/mL

NN[14C](=O)c1ccncc1
concentration at 1 h [28]: 3200 ng/g
concentration at 0.5 h [29]: 4400 ng/g
